Calls of active or inactive are those of the source. No cut-off for these calls is given here.
Experiments:
Rattus norvegicus [1] = species: Rattus norvegicus; test: Compound was tested for 5HT, Dopamine agonist mediated response in reserpine pretreated rats; mix DA, 5-HT syndrome; type: functional, organism-based
Method in brief: (§1)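 Male Sprague-Dawley rats (200–300 g) were given reserpine 5 mg/kg sc 18 h before testing, then the test drug sc in the neck (n = 4). Motor activity was recorded by photocells for 30 min, with gross behaviour observed throughout. 5-HT syndrome: flat body posture, extended limbs, reciprocal forepaw treading. DA response: locomotion and stereotypies.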

Rattus norvegicus [2] = test: In vivo evaluation for 5-HTP accumulation in the corpus striatum in male rats (sc); type: functional
Method in brief: (§2)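 Male Sprague-Dawley rats were pretreated with reserpine 5 mg/kg sc 18 h before dosing. DOPA and 5-HTP in limbic system, striatum and hemispheres were measured by HPLC with electrochemical detection. Dose-response curves used 4–6 dose levels (n = 4) for each region; ED50 was estimated graphically. Partial responses are given as the maximal % reduction at the highest dose tested.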

Rattus norvegicus [3] = test: In vivo evaluation for 5-HTP accumulation in the hemispheres in male rats (sc); type: functional; method in brief: as §2
Rattus norvegicus [4] = test: In vivo evaluation for 5-HTP accumulation in the limbic system in male rats (sc); type: functional; method in brief: as §2
Rattus norvegicus [5] = test: In vivo evaluation for DOPA accumulation in the limbic system in male rats (sc); type: functional; method in brief: as §2
Rattus norvegicus [6] = test: Maximal reduction in percent (Partial response) of DOPA accumulation rat lhemispheres at highest test dose of 2.0 uM/Kg (sc); type: functional; method in brief: as §2
Rattus norvegicus [7] = test: In vivo evaluation for DOPA accumulation in the corpus striatum in male rats (sc); type: functional; method in brief: as §2
Rattus norvegicus [8] = species: Rattus norvegicus; test: Compound was tested for 5HT, Dopamine agonist mediated response in reserpine pretreated rats; no change; type: functional, organism-based; method in brief: as §1
Rattus norvegicus [9] = test: In vivo evaluation for DOPA accumulation in the hemispheres in male rats (sc); type: functional; method in brief: as §2
Rattus norvegicus [10] = species: Rattus norvegicus; test: Compound was tested for 5-HT behavioral response in reserpine pretreated rats; +5HT syndrome; type: functional, organism-based; method in brief: as §1
Rattus norvegicus [11] = test: In vivo evaluation for DOPA accumulation in the corpus striatum in male rats at highest test dose of 50 uM/Kg (sc); inactive; type: functional, organism-based; method in brief: as §2
Rattus norvegicus [12] = test: In vivo evaluation for DOPA accumulation in the hemispheres in male rats at highest test dose of 50 uM/Kg (sc); inactive; type: functional, organism-based; method in brief: as §2
Rattus norvegicus [13] = test: In vivo evaluation for DOPA accumulation in the limbic system in male rats at highest test dose of 50 uM/Kg (sc); inactive; type: functional, organism-based; method in brief: as §2
D(2) dopamine receptor = D(2) dopamine receptor (Rattus norvegicus, UniProt P61169); test: Displacement of [3H]spiperone from dopamine receptor D2
D(2) dopamine receptor, sequence (P61169 whole entry): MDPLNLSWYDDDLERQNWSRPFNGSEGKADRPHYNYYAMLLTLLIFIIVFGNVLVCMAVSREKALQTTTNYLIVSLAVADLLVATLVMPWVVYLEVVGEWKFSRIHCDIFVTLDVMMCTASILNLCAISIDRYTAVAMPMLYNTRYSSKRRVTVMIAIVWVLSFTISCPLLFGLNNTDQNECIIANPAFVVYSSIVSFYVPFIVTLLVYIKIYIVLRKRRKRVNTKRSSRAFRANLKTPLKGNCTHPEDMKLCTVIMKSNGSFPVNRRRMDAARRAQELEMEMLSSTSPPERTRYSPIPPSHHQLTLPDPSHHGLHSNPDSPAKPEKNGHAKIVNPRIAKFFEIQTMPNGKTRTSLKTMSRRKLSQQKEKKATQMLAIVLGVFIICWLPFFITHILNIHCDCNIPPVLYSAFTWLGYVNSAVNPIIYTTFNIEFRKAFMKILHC
Method in brief: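 Rat striatal membranes in 50 mM potassium phosphate buffer (3 mg original tissue) incubated with 0.5 nM [3H]spiperone for 10 min at 37 °C. Nonspecific binding was defined with 10 μM 6,7-ADTN. Ki was calculated by Cheng–Prusoff; triplicates, 3–7 experiments.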

[14] = biological target: T1, 5-hydroxytryptamine receptor 1A (Rattus norvegicus, UniProt P19327); test: In vitro binding affinity against 5-hydroxytryptamine 1A receptor using [3H]8-OH-DPAT
T1 sequence (P19327 whole entry): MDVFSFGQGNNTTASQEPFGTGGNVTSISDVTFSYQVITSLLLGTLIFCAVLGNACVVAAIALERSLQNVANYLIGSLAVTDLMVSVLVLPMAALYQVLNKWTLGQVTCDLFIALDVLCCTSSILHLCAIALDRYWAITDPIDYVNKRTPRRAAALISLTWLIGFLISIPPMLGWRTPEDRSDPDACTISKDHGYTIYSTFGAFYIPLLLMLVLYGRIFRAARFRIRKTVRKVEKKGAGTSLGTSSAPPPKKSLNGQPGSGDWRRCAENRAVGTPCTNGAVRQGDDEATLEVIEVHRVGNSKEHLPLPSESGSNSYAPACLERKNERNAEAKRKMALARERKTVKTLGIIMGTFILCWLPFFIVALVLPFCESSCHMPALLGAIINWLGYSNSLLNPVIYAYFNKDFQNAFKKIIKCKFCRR
Method in brief: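 Rat whole-brain membranes (brainstem and cerebellum removed) in 50 mM Tris pH 8.0 containing NaCl, CaCl2, MgCl2 and 10 μM pargyline, 10 mg tissue per tube. Nonspecific binding was defined with 10 μM 5-HT. IC50 was taken by semi-log linear regression and Ki by Cheng–Prusoff; triplicates.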

Rattus norvegicus [15] = test: In vivo evaluation for DOPA accumulation in the hemispheres in male rats at highest dose tested at 50 uM/Kg; inactive; type: functional, organism-based; method in brief: as §2
Rattus norvegicus [16] = test: Maximal reduction in percent (Partial response) of 5-HTP accumulation rat hemispheres at highest test dose of 50 uM/Kg (sc); type: functional; method in brief: as §2
Rattus norvegicus [17] = test: Maximal reduction in percent (Partial response) of DOPA accumulation rat corpus striatum at highest test dose of 50 uM/Kg (sc); type: functional; method in brief: as §2
Rattus norvegicus [18] = test: Maximal reduction in percent (Partial response) of DOPA accumulation rat limbic system at highest test dose of 50 uM/Kg (sc); type: functional
Rattus norvegicus [19] = test: In vivo evaluation for DOPA accumulation in the hemispheres in male rats at highest dose tested; inactive; type: functional, organism-based; method in brief: as §2
Rattus norvegicus [20] = test: Maximal reduction in percent (Partial response) of DOPA accumulation rat limbic system at highest test dose of […] (sc); type: functional

SMILES | Behavioral response (Rattus norvegicus [1]) | ED50 (Rattus norvegicus [2]) [µmol/kg] | ED50 (Rattus norvegicus [3]) [µmol/kg] | ED50 (Rattus norvegicus [4]) [µmol/kg] | ED50 (Rattus norvegicus [5]) [µmol/kg] | ED50 (Rattus norvegicus [7]) [µmol/kg] | Behavioral response (Rattus norvegicus [10]) | ED50 (Rattus norvegicus [11]) | ED50 (Rattus norvegicus [12]) | ED50 (Rattus norvegicus [13]) | Ki (D(2) dopamine receptor) [nM] | further results
CN(C)[C@@H]1CCc2ccc3[nH]ccc3c2C1 | Active | 0.1 | 0.4 | 0.4 | 0.3 | 0.4 |  |  |  |  |  | Reduction (Rattus norvegicus [6]): 30%
CN(C)[C@H]1CCc2ccc3[nH]ccc3c2C1 |  | 3.9 | 2.7 | 3.9 | 4.2 | 8 |  |  |  |  |  | Behavioral response (Rattus norvegicus [8]): inactive; ED50 (Rattus norvegicus [9]): 13 µmol/kg
CCCN(CCC)[C@H]1CCc2cccc(O)c2C1 |  | 0.065 | 0.077 | 0.061 |  |  | Active | inactive | inactive | inactive | 5070 | 
CCCN(CCC)C1CCc2cc3cc[nH]c3cc2C1 (stereo not given) | Active |  |  |  |  |  |  |  |  |  | 350 | Ki [14]: 570 nM; ED50 (Rattus norvegicus [15]): inactive; Reduction (Rattus norvegicus [16]): 35%; Reduction (Rattus norvegicus [17]): 51%; Reduction (Rattus norvegicus [18]): 30%
CCCN(CCC)[C@@H]1CCc2ccc3[nH]ccc3c2C1 | Active | 0.25 | 0.41 | 0.2 |  | 0.16 |  |  |  |  | 100 | ED50 (Rattus norvegicus [19]): inactive; Reduction (Rattus norvegicus [20]): 37%
CCCN(CCC)[C@@H]1CCc2cccc(O)c2C1 |  | 0.047 | 0.05 | 0.036 |  |  | Active | inactive | inactive | inactive | 826 | 

From ChEMBL document CHEMBL1126740, “(S)- and (R)-8-(di-n-propylamino)-6,7,8,9-tetrahydro-3H-benz[e]indole-1-carbaldehyde: a new class of orally active 5-HT1A-receptor agonists” (J Med Chem, 1993)
